A word on the IC50: it is the concentration needed to halve the response being measured.

Data on four molecules can be found in publication PMC11566320 (Current Research in Pharmacology and Drug Discovery, 2024).

Where two headings read alike, the source gives them in different places.

Data set [1] relates to mice. To be noted: cited from earlier work.
Data set [2] has as its system cancerous cells compared to the non-cancerous MCs. To be noted: ref Khoury et al. (2022); cited from earlier work.
For data set [3], the system named is HaCaT-II-4 cells. Kind of data set: Cellular fractionation / intracellular distribution by ICP-MS. Type of data set: cell-based, human. To be noted: 3 μM, 24 h. Put shortly:
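HaCaT-II-4 cells adhered overnight at 37 °C, 5% CO2, then treated with 3 μM for 24 h. Washed thrice in cold PBS, trypsinised, pelleted (350 g, 5 min, 4 °C) and washed in PBS. Kit buffers gave the cytoplasmic fraction (on ice 5 min, 500 g), the membrane/organelle fraction (on ice 5 min, 8000 g) and a nuclear/cytoskeletal pellet. Results are % platinum per fraction; three independent experiments in triplicate, mean ± SEM.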

Data set [4] deals with HaCaT-II-4 cells. Kind of data set: Quantification of cellular uptake by ICP-MS. Type of data set: cell-based, human. To be noted: 3 μM, maximum at 24 h.
Data set [5] deals with HaCaT-II-4 cells. Kind of data set: Cytotoxicity, WST-1 cell viability assay. Type of data set: cell-based, human. To be noted: read-out: IC50 against HaCaT-II-4 cells, 72 h post-treatment. In a few lines:
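HaCaT-II-4 cells (passage 15) in DMEM with 10% FBS and 1% penicillin-streptomycin were seeded at 10,000 cells/100 μL per well. They were exposed for 72 h to 3-fold serial dilutions, 0.023–150 μM. Medium was replaced with fresh DMEM plus WST-1 for 4 h at 37 °C, and absorbance was read at 450 nm for viability. Three independent trials, each in triplicate; mean ± SEM.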
For orientation: Tetrazolium assays rely on reduction of a dye to a coloured formazan, in cell work by metabolically active cells.

Data set [6] relates to BALB/c mice. Description: Preliminary cisplatin treatment in BALB/c mice. The class given is in vivo. To be noted: 5 mg/kg dose, after few weeks of treatment, preliminary data.
Data set [7] has as its system DMBA/TPA-induced skin tumors in BALB/c mice. Description: DMBA/TPA induced skin carcinogenesis mouse model. Type of data set: in vivo. To be noted: IP weekly; P-PENT 5 and 15 mg/kg, P-HEX 5, 15, 25 mg/kg, cisplatin 2.5 mg/kg.
Data set [8] deals with HaCaT-II-4 cells. Kind of data set: Cell death analysis by flow cytometry. The class given is cell-based, human. To be noted: 3 μM. Put shortly:
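HaCaT-II-4 cells plated at 10^5 cells/ml in 6-well plates, adhered overnight, then exposed to 3 μM test compound for 48 or 72 h at 37 °C, 5% CO2, with a positive control. Harvested cells resuspended in Guava Nexin reagent (Annexin V-PE/7-AAD), 10 min in the dark. Flow cytometry on FL1-H vs FL2-H gave % early apoptosis, late apoptosis and necrosis. Three independent experiments in triplicate; mean ± SEM.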
In general terms: Flow cytometry measures light scatter and fluorescence of single cells or particles in a stream.

[9] abbreviates: of body weight in mice, ref O'Dwyer et al., 1985, Korst et al., 1997.

Consider `O=C1[O][Pt]2([NH][C@@H]3CCCC[C@H]3[NH]2)[O]C1=O` [Oxaliplatin], for which the MTD as platinum in data set [1] (setting [9]) is given as 9.82 mg Pt/Kg.
On to `COc1ccnc2c1ccc1c(OC)ccnc12.NC1CCCCC1N.O=[N+]([O-])[O-].O=[N+]([O-])[O-].[OH-].[OH-].[Pt+4]` [47OMESS(IV)], for which the “greater selectivity toward the cancerous cells compared to the non-cancerous MCs” value in data set [2] was 17–22 fold.
`N.N.O=C([O-])C1(C(=O)[O-])CCC1.[Pt+2]` [Carboplatin]: the MTD as platinum in data set [1] (setting [9]) is on record as 31.53 mg Pt/Kg.
On to `N.N.[Cl][Pt][Cl]` [Cisplatin], for which, in data set [3], the “accumulation in cytoplasmic fraction (CF)” value amounted to 38%; the “accumulation in membrane and organelle (MO) fraction” value came out at 47%; the “accumulation in nuclear and cytoskeletal (NC) fraction” value is 15%. In data set [4], this molecule yielded a maximum cellular uptake of 380 nmol/10^6 cells. Moreover, the IC50 in data set [5] is 6.7 ± 0.76 µM. Moreover, in data set [6], the mortality entry is recorded as “causes significant mortality”. Moreover, the “week from which tumor volume was significantly decreased compared to control” value in data set [7] is 4 week. Also, in data set [8] (48 or 72 h), the necrosis entry is recorded as “No evidence of significant necrosis”. Further, in data set [8] (48 h and 72 h), the “early and late apoptosis compared to the negative control” value was “significant (p < 0.0001) increase in both early and late apoptosis”. Also, the MTD as platinum in data set [1] (BALB/c mice, ref Aston et al. (2017)) is listed as 3.9 mg Pt/Kg.
